# Rad51 HR inh: blocks human Rad51 in homologous recombination | Q06609 | hRad51 DNA strand exchange, fluorescence dequenching | inhibition, % at 10 µM | 0.085% of 200,000 active;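 active means inhibition above 40% at the single screening dose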;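 further: 0% = DMSO control wells and 100% = blanks with heterologous ssDNA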
#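 Material: Human Rad51 nucleoprotein filaments preassembled on unlabelled ssDNA | Also added: Labelled 47-mer dsDNA for strand exchange | Dosing: Single dose, 10 µM final compound | Schedule: 30-min compound preincubation and 15-min exchange, both room temperature | Technique: Fluorescence dequenching at 485/520 nm | Measure: Percent inhibition relative to plate controls and blanks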
# ROMK primary: modulators of human ROMK potassium channel | P48048 | Tet-inducible ROMK, thallium flux fluorescence; actives lie on both sides | B-score at 10 µM | 2% of 130,000 active | AID 1918;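 active means signal ratio slope over the read window, or its plate-corrected B-score, at least 3 SD from the plate mean, either direction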;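 further: B-score of the F/F0 ratio slope over 7 to 12 s after thallium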
# PKD1 kinase inh: inhibitors of human PKD1 kinase | PKD1 kinase fluorescence polarization assay | AID 797 | 0.056% of 200,000 active | inhibition, % (test concentration not listed); in the data active means inhibition above about 50%
# Target sequence (Q15139 whole entry, looked up): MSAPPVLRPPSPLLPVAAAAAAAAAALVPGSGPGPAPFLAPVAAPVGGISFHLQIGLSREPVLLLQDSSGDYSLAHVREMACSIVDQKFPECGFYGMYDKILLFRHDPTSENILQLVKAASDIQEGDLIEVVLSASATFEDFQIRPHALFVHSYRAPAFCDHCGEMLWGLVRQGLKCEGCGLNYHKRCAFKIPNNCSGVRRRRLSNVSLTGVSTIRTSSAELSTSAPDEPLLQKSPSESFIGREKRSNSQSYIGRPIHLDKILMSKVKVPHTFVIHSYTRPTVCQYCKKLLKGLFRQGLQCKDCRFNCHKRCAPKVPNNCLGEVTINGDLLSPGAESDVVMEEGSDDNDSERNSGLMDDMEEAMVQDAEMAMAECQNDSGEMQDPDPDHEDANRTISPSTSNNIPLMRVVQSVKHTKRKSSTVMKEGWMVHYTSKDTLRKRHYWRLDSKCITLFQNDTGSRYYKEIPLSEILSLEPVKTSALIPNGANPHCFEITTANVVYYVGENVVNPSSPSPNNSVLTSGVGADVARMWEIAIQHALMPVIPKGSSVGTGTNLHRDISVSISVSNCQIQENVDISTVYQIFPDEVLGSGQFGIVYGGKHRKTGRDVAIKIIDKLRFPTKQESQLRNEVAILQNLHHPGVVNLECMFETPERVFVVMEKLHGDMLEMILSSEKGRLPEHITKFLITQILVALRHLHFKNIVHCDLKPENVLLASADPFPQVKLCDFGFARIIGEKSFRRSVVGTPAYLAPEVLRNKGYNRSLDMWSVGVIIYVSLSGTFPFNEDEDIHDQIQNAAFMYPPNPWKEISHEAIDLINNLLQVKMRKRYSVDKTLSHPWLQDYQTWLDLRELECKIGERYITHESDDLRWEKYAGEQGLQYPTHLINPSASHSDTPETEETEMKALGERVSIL
# KCC2 mod: KCC2 (human) Cl- transport modulation; Q9H2X9; KCC2 cells, thallium flux FluoZin-2 fluorescence; B-score of Tl+ flux slope (higher = more flux/activation; lower = inhibition) at 10 µM; 2.2% of 190,000 active; AID 1456;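 active means thallium flux slope and its plate-corrected score both differing from the plate sample mean at a set confidence after two filtering rounds, in either direction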;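 further: slope of fluorescence scaled to starting intensity during 10 to 20 s after thallium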
# ROMK hit retest: human ROMK channel modulation, retest confirmation. shares compounds with ROMK primary. ROMK thallium flux, fluorescence ratio; hits give low values. normalized thallium flux (F/F0 slope) at 10 µM. 54% of 3,000 active. AID 1917;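 active means Flux at 10 µM at least 3 SD below or above vehicle control mean in one or both replicates; inconclusive means no clear call, values can overlap the other calls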
# * = called active by the depositor; ? = inconclusive; / = not tested or not shown. A selection: hits, their analogues and other compounds. The true share with any hit is near 3%.
SMILES,Rad51 HR inh,ROMK primary,PKD1 kinase inh,KCC2 mod,ROMK hit retest
O=C(Nc1ccc2c(c1)OCO2)c1cc(-c2ccncc2)nc2ccccc12,30,/,1,0.076,0.068*
C=CCN1C(c2cccc(C(F)(F)F)c2)=CS/C1=C(/C#N)c1nnc(N2CCOCC2)n1-c1ccccc1,/,-4.6*,6,-1.2,0.047*
COc1ccc(OC)c(CNC(=O)CCCc2cn(C)c3ccccc23)c1,/,1.3*,1,-2.5,?
CC(C)(C)NC(=O)CSc1nc2[nH]ncc2c(=O)[nH]1,-6,-0.5,0,0.3,/
CCOc1ccc2nc(NC(=O)C(NS(=O)(=O)c3cccc4nsnc34)C(C)C)sc2c1 (stereo not given),1,/,9,-0.98,0.056*
CC(C)(C)NCC(O)c1ccc(O)c(CO)c1 (stereo not given),-7,/,/,/,/
Cc1cc(C(=O)CSc2nc3ccccc3c(=O)n2C)c(C)n1CC1CCCO1 (stereo not given),13,-8.5*,-1,-1.1,0.06*
Cc1c(Nc2cc(Cl)c3nonc3c2[N+](=O)[O-])c(=O)n(-c2ccccc2)n1C,25,-4.4*,1,-2.5,0.04*
COc1cccc2cc(-c3nc(-c4cccs4)cs3)c(=O)oc12,-13,-1.9,-6,/,/
CC(C)(C)NC(=O)CSc1nnc(C2CC2)n1-c1ccccc1,-1,0.013,9,0.41,/
Cc1c(Cl)ccc2c(C(=O)NC(C)c3ccncc3)cc(-c3ccncc3)nc12 (stereo not given),1,-0.46,-2,0.019,/
Cc1csc2c(N3CCN(C(=O)Nc4ccc(OC(F)(F)F)cc4)CC3)ncnc12,10,/,/,-3,0.072
Cc1ccc(-n2cccc2/C=C2/C(=N)N3C(=NC2=O)SN=C3S(C)(=O)=O)cc1Cl,-9,/,9,-2.2,0.075
COc1cc(/C=C/C(=O)OCC(=O)Nc2ccc(C)c(S(=O)(=O)N3CCCCC3)c2)ccc1O,/,0.023,5,-2.4,/
COc1ccc(N2CCc3c(C)nc4c(OC)cc(OC)cc4c32)cc1,1,-1.6,1,-2,/
CCN(CC)S(=O)(=O)c1ccc(N2CCCCC2)c(NC(=O)c2ccncc2)c1,-22,0.27,-2,-0.25,/
COc1cc(NCCCCCCCN)c2ncccc2c1,1,-5.1*,5,-0.13,0.062*
O=C1OCC2=C1C(c1ccc(F)cc1)CC(=O)N2c1ccccc1 (stereo not given),/,3.1*,4,-0.036,0.084
Cc1ccc(C(=O)C(c2ccccc2)N2Cc3ccccc3C2=N)cc1 (stereo not given),5,-3*,1,-0.8,0.054*
CCOC(=O)C(C)Sc1nnc(Cn2c(=O)sc3ccccc32)n1-c1ccccc1 (stereo not given),/,/,4,-0.19,?
CC(C)c1ccc2[nH]c(O)c(N=NC(=O)c3cccc(S(=O)(=O)Nc4ccccc4Cl)c3)c2c1,-3,0.51,-5,0.14,/
O=C(Nc1ccccc1C(F)(F)F)c1cc2ncc(CCCl)cn2n1,7,1.1,-18,-2,/
COc1ccc(C2=NOC(C(=O)NCc3cccs3)C2)cc1OC (stereo not given),-8,0.92,0,/,/
O=C(N/N=C/c1ccc(O)cc1)c1cc(C23CC4CC(CC(C4)C2)C3)[nH]n1,/,/,/,0.21,0.072
Clc1cccc2c1Sc1ccccc1CC2N1CCNCC1 (stereo not given),15,-3.1*,13,2,0.051*
SMILES,Rad51 HR inh,ROMK primary,PKD1 kinase inh,KCC2 mod,ROMK hit retest
CCn1ccc(C(=O)NC2C(=O)N3C(C(=O)O)=C(C)CSC23)n1 (stereo not given),3,/,6,/,/
C=CCN1C(=O)C(CC(=O)O)SC1=Nc1ccc(C)cc1 (stereo not given),-21,-0.095,-3,/,/
CCCCCN(C(=O)CN1CCC(Cc2ccccc2)CC1)c1c(N)n(CCCC)c(=O)[nH]c1=O,-8,-3.2*,6,-1.2,0.061*
O=[N+]([O-])c1ccc(-c2nc3ccc([N+](=O)[O-])cc3[nH]2)cc1,-4,/,-3,/,/
Cc1ccc(NC(=O)c2ccc3c(c2)[nH]c(=O)n3C(C)C)cc1,3,2.9*,4,0.38,0.085
O=C(Nc1cccc(S(=O)(=O)c2cccc(NC(=O)C3CC3)c2)c1)C1CC1,6,-0.8,-5,/,0.074
CCCCN(C)CCn1c(=S)[nH]c2ncccc2c1=O,-11,-0.1,-2,3,/
O=C1Nc2ccccc2C12OCC(COc1ccc(Cl)cc1)O2 (stereo not given),-5,-2,-11,-0.055,/
CC1(C)CN(c2cccc(Br)c2)C1=O,1,2.1*,-2,/,0.073
Cc1nn(-c2ccccc2)c2c1C(c1ccccc1)C(C#N)=C(N)O2 (stereo not given),-1,-2.9,-8,0.77,/
O=C(NCc1nnc2c3ccccc3c(-c3ccccc3)nn12)c1ccc(Cl)cc1,0,/,4,-1.2,0.073
